Assay outcomes (PubChem)
NadD inh = blocks S. aureus nicotinate mononucleotide adenylyltransferase; inhibition, % at 20 µM; purified NadD enzyme, colorimetric absorbance read-out; 360,000 tested, 0.78% active; in the data active = inhibition above about 26%
STEP inh = blocks human striatal-enriched tyrosine phosphatase; P54829; recombinant STEP, OMFP fluorogenic substrate, fluorescence; inhibition, % at 20 µM; 360,000 tested, 0.25% active;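 active = inhibition at 20 µM, scaled per plate between control wells, above about 37%, limit read from the data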
Target sequence (P54829 whole entry, looked up): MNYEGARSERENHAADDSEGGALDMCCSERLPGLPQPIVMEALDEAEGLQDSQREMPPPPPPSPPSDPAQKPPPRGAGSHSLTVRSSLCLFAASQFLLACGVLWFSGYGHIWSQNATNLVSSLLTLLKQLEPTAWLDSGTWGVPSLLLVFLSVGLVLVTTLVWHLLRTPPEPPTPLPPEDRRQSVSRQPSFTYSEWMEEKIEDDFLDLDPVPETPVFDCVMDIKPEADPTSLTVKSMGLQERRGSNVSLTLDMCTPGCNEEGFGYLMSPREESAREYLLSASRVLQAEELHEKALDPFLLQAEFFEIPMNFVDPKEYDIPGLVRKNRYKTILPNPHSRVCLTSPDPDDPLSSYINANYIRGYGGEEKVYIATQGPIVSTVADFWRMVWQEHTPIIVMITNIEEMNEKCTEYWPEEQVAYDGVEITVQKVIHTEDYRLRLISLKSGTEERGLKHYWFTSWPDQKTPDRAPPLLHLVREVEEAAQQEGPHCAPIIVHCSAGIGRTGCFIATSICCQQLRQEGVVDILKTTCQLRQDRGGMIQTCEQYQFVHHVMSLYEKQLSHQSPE
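Test system: STEP tyrosine phosphatase / Reagent: OMFP at 25 µM / Doses: 20 µM, 1% DMSO / Read-out: percent inhibition scaled to no-enzyme and uninhibited-enzyme controls, plate-pattern corrected / Detection: FITC-channel fluorescence of OMFP product / Medium: Bis-Tris buffer pH 6.0, 2.5 mM DTT, 0.005% Tween 20 / Schedule: 20 min at room temperature, dark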
LMPTP block = LMPTP (human) inhibition; AID 651560; recombinant LMPTP-A, OMFP fluorogenic substrate, fluorescence intensity; 360,000 tested, 0.22% active; P24666; inhibition, % at 20 µM;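 active = compounds that cut the enzyme signal by at least half of the control window in the single-dose screen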
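Buffer or medium: Bis-Tris pH 6.0, DTT, detergent; Assay system: LMPTP-A enzyme; Quantity: 0.625 nM enzyme; Detection: endpoint fluorescence intensity; Times: 50 min dark incubation at room temperature; Controls: substrate-only low control, DMSO enzyme-plus-substrate high control; Doses: single 20 µM dose; Read-out: percent inhibition versus substrate-only and uninhibited controls; Reagent: 400 µM OMFP.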
Scp-1 inhibitor = inhibitors of human Scp-1 phosphatase | Recombinant Scp1, phosphopeptide, malachite green phosphate absorbance | inhibition, % at 20 µM | 340,000 tested, 0.88% active;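 active = inhibition above about 50% at 20 µM, limit read from the data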
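Test system: SCP-1 catalytic domain; Buffer or medium: Acidic Tris acetate buffer with magnesium and detergent; Also added: Phosphorylated 17-residue peptide substrate; Compound: single 20 µM dose, 1% DMSO; Schedule: enzyme reaction 45 min at room temperature, colour 5 min, stabilisation 30 min; Signal: Phosphate-binding colour reagent, absorbance read at 630 nm.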
rCAG binder = r(CAG) repeat RNA binding; AID 651821; inhibition, % at 3 µM; TO-PRO-1 dye displacement fluorescence; 370,000 tested, 1.3% active;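 active = inhibition above the plate cutoff, the mean of all test compounds on that plate plus 3 SD, cut at about 35% in these data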;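 note: higher means more dye released from RNA so lower well fluorescence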
NadD conf = confirmation of Staphylococcus aureus NadD inhibitors; 2,000 tested, 13% active; AID 624309; shares compounds with NadD inh; purified S. aureus NadD, colorimetric enzyme assay; inhibition, % at 20 µM; in the data active = inhibition mostly above about 42%, no sharp cut-off; inactive = mostly below about 42%
Each line names hits and unclear results; the compound was inactive in the other large screens (follow-up assays come after a bar, where shown). A selection: hits, their analogues and other compounds. The true share with any hit is near 2.6%.

COC(=O)C1=C(C)N(Cc2cccc(C(F)(F)F)c2)C(=NCc2ccccc2C(F)(F)F)NC1c1cccc(F)c1 (stereo not drawn)	none (no result: NadD inh, STEP inh, LMPTP block, Scp-1 inhibitor)
Cc1cccc(NC(=O)CCS(=O)(=O)c2ccccc2)c1C	none (no result: NadD inh, STEP inh, LMPTP block, Scp-1 inhibitor)
COc1ccc([C@H]2C(C#N)=C([S-])N[C@](C)(O)[C@@H]2[n+]2ccccc2)cc1	NadD inh 45, LMPTP block 49 | NadD conf inactive
CC(C)(C)c1ccc(OCC(=O)NNC(=O)Nc2ccccc2)cc1	none
O=C(Nc1cccc(-c2csc(Nc3ccccc3)n2)c1)c1cc([N+](=O)[O-])cc(C(F)(F)F)c1	NadD inh 37 | NadD conf inactive
COCCn1c(=O)[nH]c(=O)c2c1nc(-c1ccc(-c3ccc(Cl)cc3[N+](=O)[O-])o1)n2Cc1ccccc1	NadD inh 45 | NadD conf inactive
CCOC(=O)[C@@]12CCCC=C1N(CCc1ccc(Cl)cc1)C(=O)[C@H]2CC(=O)NCc1ccc(OC)c(OC)c1	none (no result: NadD inh, STEP inh, LMPTP block, Scp-1 inhibitor)
COc1ccccc1-n1c2nc3ccccc3nc2c2c(=O)n(-c3cc(C)cc(C)c3)cnc21	none
N#Cc1c(SCc2c(Cl)cccc2Cl)nc(N)[nH]c1=S	NadD inh 30 | NadD conf 47
Cn1c(CNC(=O)c2ccc(Cl)c(Cl)c2)nnc1SCC(=O)Nc1sc2c(c1C#N)CCCC2	NadD inh 45 | NadD conf inactive
CC1(c2nnnn2C2CCCCC2)CSCC(=O)N1CCc1ccc(O)cc1 (stereo not drawn)	none (no result: NadD inh, STEP inh, LMPTP block, Scp-1 inhibitor)
Cc1cc(C(=O)Nc2ccc(Cl)c(Cl)c2)n(-c2ccccc2)n1	none (no result: NadD inh, STEP inh, LMPTP block, Scp-1 inhibitor)
O=C(N/N=C/C=C/c1ccco1)c1cccc([N+](=O)[O-])c1	none
O=C(N[C@@H]1C/C=C\C[C@H](CC(=O)N(CCO)Cc2ccccc2)C(=O)N[C@@H](Cc2c[nH]c3ccccc23)COC1=O)OCC1c2ccccc2-c2ccccc21	NadD inh 34 | NadD conf inactive
COc1cc(NS(=O)(=O)c2ccc(N/C=C(\C#N)c3nc4cc(Cl)ccc4o3)cc2)nc(OC)n1	NadD inh 39 | NadD conf inactive
C=CCn1c(O)c(N=NC(=O)CNC(=O)/C=C/c2ccc(OC)cc2)c2ccccc21	none
c1ccc(-c2ccc(C3=Nn4c(nnc4-c4cc(-c5ccccc5)n[nH]4)SC3)cc2)cc1	NadD inh 44 | NadD conf inactive
O=c1cc(CN2CCN(C/C=C/c3ccccc3)CC2)c2cc(O)c(-c3ccccc3)cc2o1	NadD inh 39 | NadD conf inactive
CCC1CCCCN1c1ccc([N+](=O)[O-])cc1/C=N/NC(=O)Cn1c2ccccc2c(=O)c2ccccc21 (stereo not drawn)	NadD inh 51 | NadD conf inactive
Cc1ccc(-n2c(Cc3cccs3)nnc2SCc2ccc([N+](=O)[O-])cc2)cc1	none (no result: NadD inh, STEP inh, LMPTP block, Scp-1 inhibitor)
CCN(c1ccccc1)S(=O)(=O)c1nnc(NC(=O)c2ccco2)s1	none
CCN1c2ccccc2NC2C1C(C(C)=O)C(=O)N2c1ccc(Cl)cc1 (stereo not drawn)	NadD inh 37 | NadD conf inactive
COc1cc(NS(=O)(=O)c2ccc(N/C=C\C(=O)c3ccc(C)cc3)cc2)nc(OC)n1	none
O=c1[nH]c(C2CCCN(S(=O)(=O)c3ccccc3Cl)C2)nc2c1nnn2Cc1ccc2c(c1)OCCO2 (stereo not drawn)	NadD inh 37 | NadD conf inactive
Cc1ccccc1CN1CCCCC(NC(=O)c2cccc([N+](=O)[O-])c2)C1=O (stereo not drawn)	none (no result: NadD inh, STEP inh, LMPTP block, Scp-1 inhibitor)
O=C(COc1cccc2ccccc12)N/N=C/c1ccc(Sc2nc3ccccc3s2)o1	NadD inh 36 | NadD conf inactive
O=C(O)c1ccc2c3c(cccc13)C(=O)N(c1ccccc1)C2=O	none
Cc1nnc(SCC2=C(C(=O)O)N3C(=O)C(NC(=O)c4cccc(F)c4F)C3SC2)s1 (stereo not drawn)	none
O=S(=O)(c1cccs1)N1CCC(c2cn3ccccc3n2)CC1	none (no result: NadD inh, STEP inh, LMPTP block, Scp-1 inhibitor)
O[C@H](COc1ccc(C(F)(F)F)cc1)CN1CCC(C(O)(c2ccccc2)c2ccccc2)CC1	none (no result: NadD inh, STEP inh, LMPTP block, Scp-1 inhibitor)
C/C=C/C=C\C(=O)Nc1cccc(C2=NOC3(C2)C[C@H](C(N)=O)N(C(=O)/C=C/C)C3)c1 (stereo partly drawn)	none
CCOc1ccc(C(=O)Nc2nnc(NC(=S)Nc3ccccc3)s2)cc1	NadD inh 35 | NadD conf inactive
N#Cc1c(OCC(=O)c2ccccc2)nc2c(c1-c1ccco1)CCc1ccccc1-2	NadD inh 32 | NadD conf inactive
